Results as given in ChEMBL document CHEMBL1149650, “4-Amino-6-piperazin-1-yl-pyrimidine-5-carbaldehyde oximes as potent FLT-3 inhibitors” (Bioorg Med Chem Lett, 2007).
pIC50: −log10 of the molar value.

What was measured:
MV4-11 = test: Antiproliferative activity against human MV411 cells
BaF3 [1] = test: Antiproliferative activity against […] BaF3 cells at 10 uM; format: functional
BaF3 [2] = test: Antiproliferative activity against human BaF3 cells expressing FLT3; conditions: Mus musculus
[3] = molecular target: Mast/stem cell growth factor receptor Kit (Homo sapiens, UniProt P10721); test: Inhibition of c-kit
Sequence of Mast/stem cell growth factor receptor Kit (P10721 whole entry): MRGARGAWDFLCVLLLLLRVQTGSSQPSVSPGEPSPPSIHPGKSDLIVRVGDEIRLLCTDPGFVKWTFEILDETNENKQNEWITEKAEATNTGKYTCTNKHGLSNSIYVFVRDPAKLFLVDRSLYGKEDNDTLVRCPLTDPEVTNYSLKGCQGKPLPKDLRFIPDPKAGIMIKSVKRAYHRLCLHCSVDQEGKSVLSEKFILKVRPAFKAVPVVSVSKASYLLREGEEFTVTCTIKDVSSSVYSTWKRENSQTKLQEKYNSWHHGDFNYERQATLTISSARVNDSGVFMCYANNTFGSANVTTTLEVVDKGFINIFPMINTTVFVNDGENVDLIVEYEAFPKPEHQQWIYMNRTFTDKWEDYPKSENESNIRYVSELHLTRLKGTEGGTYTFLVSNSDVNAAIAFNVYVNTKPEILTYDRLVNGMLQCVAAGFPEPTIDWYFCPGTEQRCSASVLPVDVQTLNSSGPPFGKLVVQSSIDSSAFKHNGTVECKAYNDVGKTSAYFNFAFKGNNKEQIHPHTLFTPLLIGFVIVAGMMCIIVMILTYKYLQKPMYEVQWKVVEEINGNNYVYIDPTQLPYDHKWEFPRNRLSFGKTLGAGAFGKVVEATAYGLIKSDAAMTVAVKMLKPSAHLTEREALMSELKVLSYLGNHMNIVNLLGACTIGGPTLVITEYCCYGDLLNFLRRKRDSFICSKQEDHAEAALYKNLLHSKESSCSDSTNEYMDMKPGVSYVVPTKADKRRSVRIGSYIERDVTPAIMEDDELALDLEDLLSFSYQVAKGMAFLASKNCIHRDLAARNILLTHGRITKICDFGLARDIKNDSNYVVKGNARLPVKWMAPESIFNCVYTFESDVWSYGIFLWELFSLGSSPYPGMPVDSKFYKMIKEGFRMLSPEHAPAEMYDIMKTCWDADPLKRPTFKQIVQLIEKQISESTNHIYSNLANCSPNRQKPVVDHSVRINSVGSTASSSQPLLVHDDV

[4] = molecular target: ALK tyrosine kinase receptor (Homo sapiens) (UniProt Q9UM73); test: Inhibition of ALK at 3 uM
Sequence of ALK tyrosine kinase receptor (Homo sapiens) (Q9UM73 19-1620 limits assumed): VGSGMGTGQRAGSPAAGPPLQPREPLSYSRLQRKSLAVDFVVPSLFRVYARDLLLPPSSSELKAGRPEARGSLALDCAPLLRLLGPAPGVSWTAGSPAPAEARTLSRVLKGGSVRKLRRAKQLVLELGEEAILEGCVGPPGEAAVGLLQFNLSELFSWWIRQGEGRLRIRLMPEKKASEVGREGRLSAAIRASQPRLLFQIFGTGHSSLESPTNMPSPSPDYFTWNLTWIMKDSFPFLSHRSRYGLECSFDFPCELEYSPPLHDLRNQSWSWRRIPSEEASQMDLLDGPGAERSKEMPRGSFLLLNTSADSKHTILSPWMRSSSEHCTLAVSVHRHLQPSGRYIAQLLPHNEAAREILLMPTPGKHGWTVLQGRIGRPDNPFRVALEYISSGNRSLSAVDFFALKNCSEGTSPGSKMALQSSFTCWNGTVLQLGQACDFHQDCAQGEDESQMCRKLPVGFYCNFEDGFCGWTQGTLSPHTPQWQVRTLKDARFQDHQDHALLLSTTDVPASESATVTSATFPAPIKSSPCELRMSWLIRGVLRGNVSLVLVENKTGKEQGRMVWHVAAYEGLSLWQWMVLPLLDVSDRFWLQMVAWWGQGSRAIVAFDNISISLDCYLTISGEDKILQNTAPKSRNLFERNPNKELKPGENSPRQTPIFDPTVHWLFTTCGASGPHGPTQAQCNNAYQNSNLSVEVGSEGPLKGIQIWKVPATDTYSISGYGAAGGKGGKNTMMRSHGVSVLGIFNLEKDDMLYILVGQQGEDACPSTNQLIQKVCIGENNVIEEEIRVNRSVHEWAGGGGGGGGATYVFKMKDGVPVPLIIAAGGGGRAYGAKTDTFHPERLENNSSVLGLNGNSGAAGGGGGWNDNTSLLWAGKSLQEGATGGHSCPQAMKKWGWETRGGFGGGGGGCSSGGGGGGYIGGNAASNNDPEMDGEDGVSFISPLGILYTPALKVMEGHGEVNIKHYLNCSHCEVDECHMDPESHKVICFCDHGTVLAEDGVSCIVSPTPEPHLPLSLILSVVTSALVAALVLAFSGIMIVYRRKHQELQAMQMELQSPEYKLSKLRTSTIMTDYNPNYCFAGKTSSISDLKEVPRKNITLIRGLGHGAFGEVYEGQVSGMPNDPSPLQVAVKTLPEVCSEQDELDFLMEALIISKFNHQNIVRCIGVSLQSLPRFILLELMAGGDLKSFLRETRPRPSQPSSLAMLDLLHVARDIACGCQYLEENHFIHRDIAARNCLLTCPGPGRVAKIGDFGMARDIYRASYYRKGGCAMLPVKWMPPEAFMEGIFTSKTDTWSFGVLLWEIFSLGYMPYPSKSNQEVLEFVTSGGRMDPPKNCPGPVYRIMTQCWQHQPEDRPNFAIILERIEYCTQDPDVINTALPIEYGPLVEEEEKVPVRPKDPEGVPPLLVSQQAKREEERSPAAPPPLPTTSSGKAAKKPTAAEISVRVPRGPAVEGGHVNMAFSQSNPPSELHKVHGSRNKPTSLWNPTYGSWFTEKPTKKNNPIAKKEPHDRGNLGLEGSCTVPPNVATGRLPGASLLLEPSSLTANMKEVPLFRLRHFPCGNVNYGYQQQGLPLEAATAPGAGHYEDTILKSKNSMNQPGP
Procedure, shortened: (§1)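 Run in an external kinase selectivity panel at 3 µM compound with 100 µM ATP. Reported as percent inhibition.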

[5] = molecular target: Platelet-derived growth factor receptor beta (Homo sapiens, UniProt P09619); test: Inhibition of PDGFRbeta
Sequence of Platelet-derived growth factor receptor beta (P09619 whole entry): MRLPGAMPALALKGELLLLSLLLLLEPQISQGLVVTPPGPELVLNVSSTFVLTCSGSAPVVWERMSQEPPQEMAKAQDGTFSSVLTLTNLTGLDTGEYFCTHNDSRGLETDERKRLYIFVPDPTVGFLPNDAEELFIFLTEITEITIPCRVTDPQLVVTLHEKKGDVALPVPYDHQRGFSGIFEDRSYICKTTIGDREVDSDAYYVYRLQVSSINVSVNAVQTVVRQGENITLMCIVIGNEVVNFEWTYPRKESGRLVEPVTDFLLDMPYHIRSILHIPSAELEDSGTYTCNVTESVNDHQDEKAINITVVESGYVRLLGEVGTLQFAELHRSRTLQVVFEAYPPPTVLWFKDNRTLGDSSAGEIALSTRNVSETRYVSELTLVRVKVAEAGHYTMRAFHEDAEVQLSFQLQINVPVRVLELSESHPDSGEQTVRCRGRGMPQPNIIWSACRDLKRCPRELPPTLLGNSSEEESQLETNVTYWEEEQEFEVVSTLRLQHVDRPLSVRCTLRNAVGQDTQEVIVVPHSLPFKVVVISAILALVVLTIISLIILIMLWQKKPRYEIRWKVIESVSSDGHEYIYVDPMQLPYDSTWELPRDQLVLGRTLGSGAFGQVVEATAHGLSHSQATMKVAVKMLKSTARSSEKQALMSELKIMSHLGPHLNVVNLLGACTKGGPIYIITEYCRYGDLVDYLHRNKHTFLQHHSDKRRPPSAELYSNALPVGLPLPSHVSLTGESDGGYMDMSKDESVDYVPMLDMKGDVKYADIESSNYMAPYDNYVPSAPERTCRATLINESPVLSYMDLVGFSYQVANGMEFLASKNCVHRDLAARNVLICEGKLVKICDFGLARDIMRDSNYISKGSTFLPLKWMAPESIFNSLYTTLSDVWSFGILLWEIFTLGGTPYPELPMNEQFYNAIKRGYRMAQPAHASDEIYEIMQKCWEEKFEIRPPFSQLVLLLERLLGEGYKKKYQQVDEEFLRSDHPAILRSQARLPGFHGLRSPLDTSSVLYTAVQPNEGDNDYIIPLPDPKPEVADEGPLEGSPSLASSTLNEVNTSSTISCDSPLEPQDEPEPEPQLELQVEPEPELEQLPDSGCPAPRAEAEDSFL

[6] = molecular target: Tyrosine-protein kinase Fes/Fps (Homo sapiens) (UniProt P07332); test: Inhibition of FES at 3 uM; procedure, shortened: as §1
Sequence of Tyrosine-protein kinase Fes/Fps (Homo sapiens) (P07332 whole entry): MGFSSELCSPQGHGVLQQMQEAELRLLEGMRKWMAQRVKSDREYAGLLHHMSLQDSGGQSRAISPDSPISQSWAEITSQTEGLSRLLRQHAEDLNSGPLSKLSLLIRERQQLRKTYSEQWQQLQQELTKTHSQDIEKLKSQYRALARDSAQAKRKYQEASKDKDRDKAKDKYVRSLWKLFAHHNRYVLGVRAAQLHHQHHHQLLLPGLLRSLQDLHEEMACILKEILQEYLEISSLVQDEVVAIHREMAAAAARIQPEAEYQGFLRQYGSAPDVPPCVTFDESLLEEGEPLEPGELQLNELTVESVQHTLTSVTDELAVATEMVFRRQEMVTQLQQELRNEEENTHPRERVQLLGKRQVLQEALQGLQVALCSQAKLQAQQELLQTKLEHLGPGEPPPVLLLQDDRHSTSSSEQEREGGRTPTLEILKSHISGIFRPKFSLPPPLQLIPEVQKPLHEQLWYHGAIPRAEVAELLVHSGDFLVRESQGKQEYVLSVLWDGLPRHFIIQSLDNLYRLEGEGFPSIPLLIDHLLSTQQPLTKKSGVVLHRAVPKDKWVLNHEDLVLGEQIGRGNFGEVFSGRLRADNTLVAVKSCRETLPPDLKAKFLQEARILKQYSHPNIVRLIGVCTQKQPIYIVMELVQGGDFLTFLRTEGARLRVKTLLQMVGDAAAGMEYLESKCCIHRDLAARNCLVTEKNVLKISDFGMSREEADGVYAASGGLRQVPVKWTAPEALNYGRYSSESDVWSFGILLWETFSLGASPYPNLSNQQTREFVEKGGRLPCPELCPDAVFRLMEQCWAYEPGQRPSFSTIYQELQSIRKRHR

[7] = Inhibition of c-fms; set-up: species or system Homo sapiens

| SMILES | pIC50 (MV4-11) | other results |
| --- | --- | --- |
| Nc1ncnc(N2CCN(C(=O)Nc3ccc(N4CCCC4)cc3)CC2)c1/C=N/OCC(=O)N1CCOCC1 | 6.34 |  |
| CC(C)Oc1ccc(NC(=O)N2CCN(c3ncnc(N)c3/C=N/OCCN3CCOCC3)CC2)cc1 | 6.75 |  |
| CO/N=C/c1c(N)ncnc1N1CCN(C(=O)Nc2ccc(N3CCOCC3)cc2)CC1 | 6.29 | Activity (BaF3 [1]): <50% |
| CO/N=C/c1c(N)ncnc1N1CCN(C(=O)Nc2ccc(N3CCCC3)cc2)CC1 | 7.00 |  |
| CS(=O)(=O)NCCO/N=C/c1c(N)ncnc1N1CCN(C(=O)Nc2ccc(N3CCCC3)cc2)CC1 | 6.26 |  |
| CO/N=C/c1c(N)ncnc1N1CCN(C(=O)Nc2ccc(OC3CCCC3)nc2)CC1 | 6.95 |  |
| CC(C)Oc1ccc(NC(=O)N2CCN(c3ncnc(N)c3/C=N/OCC(=O)N3CCOCC3)CC2)cc1 | 6.57 |  |
| CCO/N=C/c1c(N)ncnc1N1CCN(C(=O)Nc2ccc(OC(C)C)cc2)CC1 | 7.11 |  |
| CCO/N=C/c1c(N)ncnc1N1CCN(C(=O)Nc2ccc(OC3CCC3)nc2)CC1 | 7.19 |  |
| CO/N=C/c1c(N)ncnc1N1CCN(C(=O)Nc2ccc(Cl)cc2)CC1 | < 6.00 | Activity (BaF3 [1]): <50% |
| CO/N=C/c1c(N)ncnc1N1CCN(C(=O)Nc2ccc(Oc3ccccc3)cc2)CC1 | 7.07 |  |
| Nc1ncnc(N2CCN(C(=O)Nc3ccc(N4CCCC4)cc3)CC2)c1/C=N/OCCN1CCOCC1 | 6.44 |  |
| CO/N=C/c1c(N)ncnc1N1CCN(C(=O)Nc2ccc(OC3CCC3)nc2)CC1 | 6.95 |  |
| CO/N=C/c1c(N)ncnc1N1CCN(C(=O)Nc2ccc(N(C)C)cc2)CC1 | 6.33 |  |
| CC(C)Oc1ccc(NC(=O)N2CCN(c3ncnc(N)c3/C=N/OCCNS(C)(=O)=O)CC2)cc1 | 6.38 |  |
| CCO/N=C/c1c(N)ncnc1N1CCN(C(=O)Nc2ccc(N3CCCCC3)cc2)CC1 | 7.24 |  |
| CO/N=C/c1c(N)ncnc1N1CCN(C(=O)Nc2ccc(N3CCCCC3)cc2)CC1 | 7.05 | pIC50 (BaF3 [2]): 6.82 |
| CO/N=C/c1c(N)ncnc1N1CCN(C(=O)Nc2ccc(OC(C)C)cc2)CC1 | 7.10 | pIC50 [3]: 7.98; inhibition [4]: 31%; pIC50 [5]: 4.97; inhibition [6]: 34%; pIC50 [7]: 5.89 |
| CC(C)Oc1ccc(NC(=O)N2CCN(c3ncnc(N)c3/C=N/OCCCO)CC2)cc1 | 6.55 |  |
| CO/N=C/c1c(N)ncnc1N1CCN(C(=O)Nc2ccc(C(C)C)cc2)CC1 | 7.11 | pIC50 (BaF3 [2]): 8.10 |
| CO/N=C/c1c(N)ncnc1N1CCN(C(=O)Nc2ccc(C3CCCCC3)cc2)CC1 | 7.28 |  |
